In ChEMBL document CHEMBL4689842, “EUbOPEN Chemogenomics Library wave 1” (2021):

Tested on: HEK-293T
Assay: Multiplex assay against HEK293T;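 as to Population Tubulin-Different-Phenotype (%): share of the cells with healthy nuclei that show this phenotype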
Type: toxicity, cell-based
Conditions: human
Outline: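 Hoechst33342, BioTracker Green Microtubule Cytoskeleton Dye, MitoTracker Red and Annexin V Alexa Fluor 680 were added to live cells at seeding, and imaging on a CQ1 microscope at 37°C and 5% CO2 followed compound addition. Gating by CellPathfinder machine learning separated cells into Hoechst high-intensity objects or normal cells, then normal cells into healthy, pyknosed or fragmented nuclei, then pyknosed cells into mitotic or apoptotic. Per cents of healthy-nucleus cells are reported for the tubulin, mitochondrial-mass and membrane-permeability phenotypes.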

[1] = 12 h, 1 µM, compound concentration 1 uM, replicate 1
[2] = 12 h, 1 µM, compound concentration 1 uM, replicate 2
[3] = 12 h, 10 µM, compound concentration 10 uM, replicate 1
[4] = 12 h, 10 µM, compound concentration 10 uM, replicate 2
[5] = 24 h, 1 µM, compound concentration 1 uM, replicate 1
[6] = 24 h, 1 µM, compound concentration 1 uM, replicate 2
[7] = 24 h, 10 µM, compound concentration 10 uM, replicate 1
[8] = 24 h, 10 µM, compound concentration 10 uM, replicate 2
[9] = 48 h, 1 µM, compound concentration 1 uM, replicate 1
[10] = 48 h, 1 µM, compound concentration 1 uM, replicate 2
[11] = 48 h, 10 µM, compound concentration 10 uM, replicate 1
[12] = 48 h, 10 µM, compound concentration 10 uM, replicate 2

COc1cc(-n2cnc3cc(-c4ccc(Cl)cc4)sc3c2=O)ccc1OCCN1CCCC1
Population Apoptotic (%) [1]: 59% | Population Fragmented Nuclei (%) [1]: 8% | Population Healthy Nuclei (%) [1]: 32% | Population Hoechst High Intensity Objects (%) [1]: 15% | Population Membrane Permeable-Phenotype (%) [1]: 1% | Population Mitochondria Different-Phenotype (%) [1]: 96% | Population Mitotic Cells (%) [1]: 40% | Population Normal (%) [1]: 84% | Population Pyknosed Nuclei (%) [1]: 58% | Population Tubulin-Different-Phenotype (%) [1]: 93% | Total Cell Count [1]: 212 | Population Apoptotic (%) [2]: 20% | Population Fragmented Nuclei (%) [2]: 5% | Population Healthy Nuclei (%) [2]: 40% | Population Hoechst High Intensity Objects (%) [2]: 4% | Population Membrane Permeable-Phenotype (%) [2]: 7% | Population Mitochondria Different-Phenotype (%) [2]: 42% | Population Mitotic Cells (%) [2]: 80% | Population Normal (%) [2]: 95% | Population Pyknosed Nuclei (%) [2]: 53% | Population Tubulin-Different-Phenotype (%) [2]: 60% | Total Cell Count [2]: 265 | Population Apoptotic (%) [3]: 57% | Population Fragmented Nuclei (%) [3]: 23% | Population Healthy Nuclei (%) [3]: 1% | Population Hoechst High Intensity Objects (%) [3]: 23% | Population Membrane Permeable-Phenotype (%) [3]: 0% | Population Mitochondria Different-Phenotype (%) [3]: 75% | Population Mitotic Cells (%) [3]: 42% | Population Normal (%) [3]: 76% | Population Pyknosed Nuclei (%) [3]: 74% | Population Tubulin-Different-Phenotype (%) [3]: 75% | Total Cell Count [3]: 285 | Population Apoptotic (%) [4]: 79% | Population Fragmented Nuclei (%) [4]: 16% | Population Healthy Nuclei (%) [4]: 15% | Population Hoechst High Intensity Objects (%) [4]: 4% | Population Membrane Permeable-Phenotype (%) [4]: 33% | Population Mitochondria Different-Phenotype (%) [4]: 58% | Population Mitotic Cells (%) [4]: 20% | Population Normal (%) [4]: 95% | Population Pyknosed Nuclei (%) [4]: 67% | Population Tubulin-Different-Phenotype (%) [4]: 66% | Total Cell Count [4]: 242 | Population Apoptotic (%) [5]: 72% | Population Fragmented Nuclei (%) [5]: 11% | Population Healthy Nuclei (%) [5]: 37% | Population Hoechst High Intensity Objects (%) [5]: 14% | Population Membrane Permeable-Phenotype (%) [5]: 1% | Population Mitochondria Different-Phenotype (%) [5]: 100% | Population Mitotic Cells (%) [5]: 27% | Population Normal (%) [5]: 85% | Population Pyknosed Nuclei (%) [5]: 50% | Population Tubulin-Different-Phenotype (%) [5]: 86% | Total Cell Count [5]: 207 | Population Apoptotic (%) [6]: 27% | Population Fragmented Nuclei (%) [6]: 4% | Population Healthy Nuclei (%) [6]: 61% | Population Hoechst High Intensity Objects (%) [6]: 2% | Population Membrane Permeable-Phenotype (%) [6]: 7% | Population Mitochondria Different-Phenotype (%) [6]: 52% | Population Mitotic Cells (%) [6]: 72% | Population Normal (%) [6]: 97% | Population Pyknosed Nuclei (%) [6]: 33% | Population Tubulin-Different-Phenotype (%) [6]: 66% | Total Cell Count [6]: 325 | Population Apoptotic (%) [7]: 73% | Population Fragmented Nuclei (%) [7]: 31% | Population Healthy Nuclei (%) [7]: 0% | Population Hoechst High Intensity Objects (%) [7]: 30% | Population Membrane Permeable-Phenotype (%) [7]: 0% | Population Mitochondria Different-Phenotype (%) [7]: 0% | Population Mitotic Cells (%) [7]: 26% | Population Normal (%) [7]: 69% | Population Pyknosed Nuclei (%) [7]: 68% | Population Tubulin-Different-Phenotype (%) [7]: 0% | Total Cell Count [7]: 277 | Population Apoptotic (%) [8]: 90% | Population Fragmented Nuclei (%) [8]: 20% | Population Healthy Nuclei (%) [8]: 22% | Population Hoechst High Intensity Objects (%) [8]: 7% | Population Membrane Permeable-Phenotype (%) [8]: 21% | Population Mitochondria Different-Phenotype (%) [8]: 68% | Population Mitotic Cells (%) [8]: 9% | Population Normal (%) [8]: 92% | Population Pyknosed Nuclei (%) [8]: 57% | Population Tubulin-Different-Phenotype (%) [8]: 48% | Total Cell Count [8]: 228 | Population Apoptotic (%) [9]: 53% | Population Fragmented Nuclei (%) [9]: 13% | Population Healthy Nuclei (%) [9]: 62% | Population Hoechst High Intensity Objects (%) [9]: 9% | Population Membrane Permeable-Phenotype (%) [9]: 5% | Population Mitochondria Different-Phenotype (%) [9]: 73% | Population Mitotic Cells (%) [9]: 46% | Population Normal (%) [9]: 90% | Population Pyknosed Nuclei (%) [9]: 23% | Population Tubulin-Different-Phenotype (%) [9]: 67% | Total Cell Count [9]: 312 | Population Apoptotic (%) [10]: 20% | Population Fragmented Nuclei (%) [10]: 4% | Population Healthy Nuclei (%) [10]: 79% | Population Hoechst High Intensity Objects (%) [10]: 3% | Population Membrane Permeable-Phenotype (%) [10]: 6% | Population Mitochondria Different-Phenotype (%) [10]: 21% | Population Mitotic Cells (%) [10]: 79% | Population Normal (%) [10]: 96% | Population Pyknosed Nuclei (%) [10]: 16% | Population Tubulin-Different-Phenotype (%) [10]: 57% | Total Cell Count [10]: 539 | Population Apoptotic (%) [11]: 76% | Population Fragmented Nuclei (%) [11]: 45% | Population Healthy Nuclei (%) [11]: 0% | Population Hoechst High Intensity Objects (%) [11]: 29% | Population Membrane Permeable-Phenotype (%) [11]: 0% | Population Mitochondria Different-Phenotype (%) [11]: 100% | Population Mitotic Cells (%) [11]: 23% | Population Normal (%) [11]: 70% | Population Pyknosed Nuclei (%) [11]: 54% | Population Tubulin-Different-Phenotype (%) [11]: 100% | Total Cell Count [11]: 270 | Population Apoptotic (%) [12]: 89% | Population Fragmented Nuclei (%) [12]: 21% | Population Healthy Nuclei (%) [12]: 28% | Population Hoechst High Intensity Objects (%) [12]: 10% | Population Membrane Permeable-Phenotype (%) [12]: 12% | Population Mitochondria Different-Phenotype (%) [12]: 73% | Population Mitotic Cells (%) [12]: 10% | Population Normal (%) [12]: 89% | Population Pyknosed Nuclei (%) [12]: 50% | Population Tubulin-Different-Phenotype (%) [12]: 38% | Total Cell Count [12]: 256
